pEC50, pIC50: −log10 of the molar value.
Experiments:
[1] = Antiviral activity against ROJO virus strain in PBLs (peripheral blood lymphocytes); format: functional, cell-based; conditions: Homo sapiens
In short: (§1)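 PBMCs isolated from hepatitis- and HIV-seronegative donors by Ficoll-Hypaque gradient and stimulated 3 days with phytohemagglutinin/IL-2. Infected with pediatric low-passage clinical isolates or NIAID subtype isolates, in RPMI 1640 with 10% FBS, 2 mM glutamine, penicillin/streptomycin. Replication read as supernatant reverse transcriptase activity. […] Run in triplicate, with AZT as positive control.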

[2] = Antiviral activity against Ba-L monocyte tropic isolate strain in monocyte; format: functional; conditions: Homo sapiens
In short: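 Monocytes isolated from hepatitis- and HIV-seronegative donors by Ficoll-Hypaque gradient, cultured 6 days into macrophages, then infected with Ba-L. Medium RPMI 1640 with 10% FBS, 2 mM glutamine, penicillin/streptomycin. Replication read as p24 antigen by ELISA 6 days postinfection. […] Run in triplicate, with AZT as positive control.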

[3] = system: CCRF-CEM; assay: Antiviral activity against site directed resistant isolate HIV-1 K101E in CEM cells; format: functional, cell-based, Homo sapiens
[4] = Antiviral activity against subtype isolate B strain in PBLs (peripheral blood lymphocytes); format: functional, cell-based, Homo sapiens; in short: as §1
[5] = Antiviral activity against WEJO virus strain in PBLs (peripheral blood lymphocytes); format: functional, cell-based; conditions: Homo sapiens; in short: as §1
[6] = Antiviral activity against subtype isolate A strain in PBLs (peripheral blood lymphocytes); format: functional, cell-based; conditions: Homo sapiens; in short: as §1
[7] = system: CCRF-CEM; assay: Antiviral activity against site directed resistant isolate HIV-1 L100I in CEM cells; format: functional, cell-based, Homo sapiens
In short: (§2)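 CEM-SS cells in RPMI 1640 with 10% heat-inactivated FBS were infected with NL4-3 molecular clones carrying site-directed RT mutations. Cytoprotection from virus-induced syncytial killing was read by MTS/phenazine ethosulfate reduction (A490) 6 days after infection. […] Triplicate, variation of mean about 10%.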

[8] = Antiviral activity against subtype isolate D strain in PBLs (peripheral blood lymphocytes); format: functional, cell-based; conditions: Homo sapiens; in short: as §1
[9] = system: CCRF-CEM; assay: Antiviral activity against site directed resistant isolate HIV-1 V106A in CEM cells; format: functional, cell-based, Homo sapiens; in short: as §2
[10] = system: CCRF-CEM; assay: Antiviral activity against site directed resistant isolate HIV-1 K103N in CEM cells; format: functional, cell-based, Homo sapiens; in short: as §2
[11] = Antiviral activity against subtype isolate F strain in PBLs (peripheral blood lymphocytes); format: functional, cell-based, Homo sapiens; in short: as §1
[12] = system: CCRF-CEM; assay: Antiviral activity against site directed resistant isolate HIV-1 Y181C in CEM cells; format: functional, cell-based, Homo sapiens; in short: as §2
[13] = Antiviral activity against subtype isolate G strain in PBLs (peripheral blood lymphocytes); format: functional, cell-based; conditions: Homo sapiens; in short: as §1
[14] = system: CCRF-CEM; assay: Antiviral activity against site directed 4X AZT resistant isolate HIV-1 in CEM cells; format: functional, cell-based, Homo sapiens; conditions: Homo sapiens, CCRF-CEM
[15] = Antiviral activity against subtype isolate C strain in PBLs (peripheral blood lymphocytes); format: functional, cell-based; conditions: Homo sapiens; in short: as §1
[16] = system: CCRF-CEM; assay: Antiviral activity against site directed 4X AZT resistant isolate HIV-1 L100I in CEM cells; format: functional, cell-based, Homo sapiens
In short: (§3)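 CEM-SS cells infected with low-cytopathicity site-directed RT-mutant NL4-3 clones (A98G, L74V, 4XAZT = D67N/K70R/T215Y/K219Q, 4XAZT/L100I). Replication was quantified by p24 ELISA rather than cytoprotection. […] Triplicate, variation of mean about 10%.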

[17] = system: CEM-SS; assay: Concentration required for cytotoxicity against mock infected CEM-SS cells; format: functional; conditions: Homo sapiens
In short: (§4)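 CEM-SS cells kept in RPMI 1640 with 10% heat-inactivated FBS, 2 mM glutamine, penicillin/streptomycin. Microtiter assay with cytopathic HIV-1 RF, or mock infection for toxicity. Viability read by MTS/phenazine ethosulfate reduction (absorbance 490 nm) 6 days after infection. […] Triplicate.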

[18] = Antiviral activity against subtype isolate O strain in PBLs (peripheral blood lymphocytes); format: functional, cell-based, Homo sapiens; in short: as §1
[19] = system: CCRF-CEM; assay: Antiviral activity against site directed resistant isolate HIV-1 V179D in CEM cells; format: functional, cell-based, Homo sapiens; in short: as §2
[20] = system: CCRF-CEM; assay: Antiviral activity against site directed resistant isolate HIV-1 Y188C in CEM cells; format: functional, cell-based, Homo sapiens; in short: as §2
[21] = Antiviral activity against multi drug resistant MDR 769 strain in PBLs (peripheral blood lymphocytes); format: functional, cell-based; conditions: Homo sapiens
In short: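 PBMC from hepatitis- and HIV-seronegative donors isolated by Ficoll-Hypaque gradient and stimulated 3 days with phytohemagglutinin/IL-2 before infection. Medium RPMI 1640 with 10% FBS, 2 mM glutamine, penicillin/streptomycin. Replication read as supernatant reverse transcriptase activity. […] Run in triplicate, SD within triplicate under 10%; AZT positive control.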

[22] = Antiviral activity against SLKA virus strain in PBLs (peripheral blood lymphocytes); format: functional, cell-based; conditions: Homo sapiens; in short: as §1
[23] = system: CCRF-CEM; assay: Antiviral activity against site directed resistant isolate HIV-1 L74V in CEM cells; format: functional, cell-based, Homo sapiens; in short: as §3
[24] = Antiviral activity against TEKI virus strain in PBLs (peripheral blood lymphocytes); format: functional, cell-based; conditions: Homo sapiens; in short: as §1
[25] = system: CCRF-CEM; assay: Antiviral activity against site directed wild-type enzyme isolate HIV-1 NL4-3WT in CEM cells; format: functional, cell-based; conditions: Homo sapiens
In short: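 Wild-type NL4-3 in CEM-SS cells, measured both by MTS cytoprotection 6 days after infection and by p24 ELISA. The IC50 is the mean of the two methods' values.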

[26] = system: Human immunodeficiency virus type 1 (RF/HAT ISOLATE); assay: Inhibitory concentration for cytopathicity of HIV-1RF in CEM-SS cells; format: functional, organism-based; conditions: Human immunodeficiency virus 1, RF; in short: as §4
[27] = Antiviral activity against subtype isolate E strain in PBLs (peripheral blood lymphocytes); format: functional, cell-based; conditions: Homo sapiens
[28] = Ratio of CC50/EC50 was determined; format: cell-based; conditions: human, CEM-SS cells; read-out: TI
In short: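 HIV-1 RF–infected CEM-SS cells (RPMI 1640, 10% heat-inactivated FBS, 2 mM glutamine, penicillin/streptomycin), plus mock-infected CEM-SS in parallel. Cell killing and viability were read by MTS/phenazine ethosulfate reduction at 490 nm 6 days after infection. […] Index = CC50 ÷ EC50. Triplicate tests.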

[29] = system: CCRF-CEM; assay: Antiviral activity against site directed resistant isolates in HIV-1 A98G CEM cells; format: functional, cell-based, Homo sapiens; in short: as §3

SMILES	pIC50 [1]	pIC50 [2]	pIC50 [3]	pIC50 [5]	pIC50 [6]	pIC50 [7]	pIC50 [8]	pIC50 [9]	pIC50 [10]	pIC50 [12]	pIC50 [13]	pIC50 [14]	pIC50 [15]	pIC50 [16]	CC50 [17]	pIC50 [19]	pIC50 [20]	pIC50 [21]	pIC50 [23]	pIC50 [25]	also measured
COC(=O)CCCC=C(c1cc(Cl)c(OC)c(C(=O)OC)c1)c1cc(Cl)c(OC)c(C(=O)OC)c1	6.12	5.27	6.44	6.22	7.00	6.39	6.74	< 4.70	6.22	< 4.70	6.22	7.12	6.39	6.31	31600 nM	5.89	5.48	4.77	6.33	6.07	pIC50 [4]: 4.90; pIC50 ([11]; Homo sapiens): 5.89; pIC50 [18]: 4.92; pIC50 [22]: 5.89; pIC50 [24]: 6.10; pEC50 [26]: 7.89
COC(=O)CCCC=C(c1cc(Br)c(OC)c(C(=O)OC)c1)c1cc(Br)c(OC)c(C(=O)OC)c1	6.27	5.44	6.23	6.40	6.70	7.08	6.74	5.01	6.46	5.08	6.52	7.49	6.51	6.49	13000 nM	5.89	5.70	4.31	6.55	6.40	pIC50 [27]: 6.70; pIC50 ([4]; Homo sapiens): 5.27; selectivity ratio [28]: 10000; pIC50 [11]: 5.72; pIC50 [29]: 6.34; pIC50 ([18]; Homo sapiens): 4.80; pIC50 [22]: 6.00; pIC50 [24]: 6.05; pEC50 [26]: 8.89
Cc1ccnc2c1NC(=O)c1cccnc1N2C1CC1 [NEVIRAPINE]	–	–	8.30	–	–	6.74	–	5.73	5.84	5.08	–	8.10	–	6.68	–	7.15	5.08	–	7.21	7.54	pIC50 [29]: 6.65
